Results taken from ChEMBL document CHEMBL5674869, “The Histone Methyltransferase Inhibitor A-366 Uncovers a Role for G9a/GLP in the Epigenetics of Leukemia” (PLoS One, 2015).
Activity calls are given as the source filed them. The rule behind the calls is not given here.

How the values were obtained:
[1] = Drug level in SCID/beige mouse liver xenografted with human MV4-11 cells at 30 mg/kg/day via osmotic-mini pump; type: ADME, organism-based; settings: in vivo
Procedure, shortened: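 Tumor-bearing SCID-beige female mice (6–8 wk) with subcutaneous flank MV4;11 xenografts (5 x 10^6 cells in 50% Matrigel, grown to ~200 mm3). Compound given by osmotic mini-pump at 30 mg/kg/day in 98% PEG-400/2% Tween-80. Separate PK/PD arm sacrificed after 2, 7 and 14 days of treatment; plasma and tissues collected and analyzed for drug levels.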

HT-1080 = experiment: Antiproliferative activity against human HT-1080 cells upto 10 uM after 5 days by Cell-Titer-Glo assay; type: functional, cell-based; settings: time 5.0 day
Procedure, shortened: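 ATCC tumor lines were grown in their recommended media with 10% FBS and STR-authenticated. Cells were exposed to compound for the stated number of days. Viable cells were read by CellTiter-Glo endpoint. Inhibition was the ratio of treated to untreated wells, with cell-free wells set as 100% inhibition. The EC50 was taken from the dose response.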

HL-60 = experiment: Antiproliferative activity against human HL-60 cells after 14 days by Cell-titer Glo assay; type: functional, cell-based; settings: time 14.0 day
Procedure, shortened: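 Leukemia cells (MV4;11 or HL-60) in medium with 10% FBS were treated with a dose range of compound for 14 days. Proliferation was read by CellTiter-Glo endpoint, with inhibition set against untreated controls and cell-free wells as 100% inhibition. Viability was also measured in parallel by trypan blue exclusion.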

With COc1cc2c(cc1OCCCN1CCCC1)N=C(N)C21CCC1 the Drug uptake [1] was “Active”, the Activity (HT-1080) was “inactive” and the Activity (HL-60) was “Active”.
